Reference: ChEMBL document CHEMBL1140332, “Design, synthesis, and enzymatic evaluation of N1-acyloxyalkyl- and N1-oxazolidin-2,4-dion-5-yl-substituted beta-lactams as novel inhibitors of human leukocyte elastase” (J Med Chem, 2005)
Calls of active or inactive are those of the source. The rule behind the calls is not given here.

Columns and labels:
[1] = target: T1, Neutrophil elastase (Homo sapiens) (UniProt P08246); assay: Second order rate constant for inhibition of Human leukocyte elastase (major diastereomeric pair of enantiomer)
T1 sequence (whole entry): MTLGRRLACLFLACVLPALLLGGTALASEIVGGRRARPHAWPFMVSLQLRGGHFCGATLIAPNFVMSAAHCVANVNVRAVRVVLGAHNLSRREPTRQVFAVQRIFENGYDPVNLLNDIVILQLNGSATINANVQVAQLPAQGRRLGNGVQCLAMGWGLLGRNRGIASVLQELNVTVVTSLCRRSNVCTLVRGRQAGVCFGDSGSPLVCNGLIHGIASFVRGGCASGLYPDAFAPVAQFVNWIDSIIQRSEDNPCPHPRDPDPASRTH
Summary of the method: (§1)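 Human leukocyte elastase (20 μM stock in pH 5.0 acetate buffer) incubated with inhibitor added from DMSO stock in 0.1 M HEPES pH 7.2, 25 °C. Aliquots withdrawn at intervals are diluted into HEPES containing MeO-Suc-Ala-Ala-Pro-Val-p-NA, and initial rates are followed at 410 nm over 60 s against control incubations. k_obs comes from plots of v/v0 versus time (Kitz–Wilson incubation method).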

[2] = target: T1, Neutrophil elastase (Homo sapiens); assay: Second order rate constant for inhibition of Human leukocyte elastase (minor diastereomeric pair of enantiomer); summary of the method: as §1
[3] = target: T1, Neutrophil elastase (Homo sapiens); assay: Second order rate constant for inhibition of Human leukocyte elastase (minor diastereomeric pair of enantiomer); NI=no inhibition; summary of the method: as §1
[4] = target: T1, Neutrophil elastase (Homo sapiens); assay: Second order rate constant for inhibition of Human leukocyte elastase (major diastereomeric 2 pairs of enantiomer); summary of the method: as §1

| SMILES | k obs / 1 [1] | further results |
| --- | --- | --- |
| CCOC(=O)C(OC(=O)NCc1ccccc1)N1C(=O)C(CC)(CC)C1Oc1ccccc1 (stereo unspecified) | 38.2 1/M 1/s | – |
| CCOC(=O)C(OC(=O)c1ccc(OC)cc1)N1C(=O)C(CC)(CC)C1Sc1nc2ccccc2o1 (stereo unspecified) | 12.9 1/M 1/s | – |
| CCC1(CC)C(=O)N(C2OC(=O)N(C(=O)[n+]3ccc(OC)cc3)C2=O)C1S(=O)(=O)c1ccccc1 (stereo unspecified) | 43.2 1/M 1/s | k obs / 1 [2]: 49.7 1/M 1/s |
| CCC1(CC)C(=O)N(C2OC(=O)N(Cc3ccccc3)C2=O)C1Oc1ccccc1 (stereo unspecified) | 115 1/M 1/s | k obs / 1 [2]: 144 1/M 1/s |
| CCC1(CC)C(=O)N(C(=O)NCc2ccccc2)C1Oc1ccc(C(=O)O)cc1 (stereo unspecified) | 1500 1/M 1/s | – |
| CCOC(=O)C(OC(=O)NC(=O)[n+]1ccccc1C(=O)OC)N1C(=O)C(CC)(CC)C1S(=O)(=O)c1ccccc1 (stereo unspecified) | 26.6 1/M 1/s | k obs / 1 [3]: inactive |
| CCC1(CC)C(=O)N(C2OC(=O)N(Cc3ccccc3)C2=O)C1S(=O)(=O)c1ccccc1 (stereo unspecified) | 68.5 1/M 1/s | k obs / 1 [2]: 51 1/M 1/s |
| CCOC(=O)C(OC(=O)c1ccc(OC)cc1)N1C(=O)C(CC)(CC)C1S(=O)(=O)c1ccccc1 (stereo unspecified) | – | k obs / 1 [4]: 24.4 1/M 1/s |
| CCC1(CC)C(=O)N(COC(=O)Nc2ccc(OC)cc2)C1S(=O)(=O)c1ccccc1 (stereo unspecified) | 100 1/M 1/s | – |
| CCOC(=O)C(OC(=O)c1ccc(OC)cc1)N1CC(CC)(CC)C1=O (stereo unspecified) | 10.7 1/M 1/s | – |
| CCC1(CC)C(=O)N(C2OC(=O)N(c3ccc(C)cc3)C2=O)C1Sc1nc2ccccc2o1 (stereo unspecified) | – | k obs / 1 [4]: 80 1/M 1/s |
| CCC1(CC)CN(C2OC(=O)N(Cc3ccccc3)C2=O)C1=O (stereo unspecified) | 23.9 1/M 1/s | – |
